In ChEMBL document CHEMBL4619802, “Discovery and Characterization of Pure RhlR Antagonists against Pseudomonas aeruginosa Infections” (J Med Chem, 2020) one finds Activity and survival data, which are given here for one molecule.

Experiment [1] concerns the target T1, Transcriptional regulator MvfR (Pseudomonas aeruginosa PA14) (UniProt A0A072ZLE6).
T1 sequence (whole entry): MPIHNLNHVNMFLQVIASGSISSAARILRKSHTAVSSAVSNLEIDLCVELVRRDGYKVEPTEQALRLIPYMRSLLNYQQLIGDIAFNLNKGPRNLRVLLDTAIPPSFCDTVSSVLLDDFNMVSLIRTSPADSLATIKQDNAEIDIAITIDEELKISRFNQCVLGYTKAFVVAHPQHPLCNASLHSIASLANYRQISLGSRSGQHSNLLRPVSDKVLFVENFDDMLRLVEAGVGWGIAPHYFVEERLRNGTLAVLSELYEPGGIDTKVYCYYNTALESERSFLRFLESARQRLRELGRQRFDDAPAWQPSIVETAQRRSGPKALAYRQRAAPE
As to the kind of experiment: Antagonist activity at Pseudomonas aeruginosa PqsR expressed in Escherichia coli DH5alpha at 0.1 to 10 uM incubated for 1.5 hrs by luminescence reporter gene assay. On the technique in general: A reporter such as luciferase makes a cellular process visible.

The test system of experiment [2] is Pseudomonas aeruginosa. Put plainly: Effect on lasB expression in Pseudomonas aeruginosa harboring RhlR mutant up to 10 uM after 24 hrs by RT-qPCR method. It counts as functional, organism-based. A digest of the protocol:
(§1)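 P. aeruginosa overnight culture (OD595 = 1.0) was diluted 1:20 in AB medium (pH 7.5) with compounds or controls at 0–10 µM. It was grown statically in borosilicate bottles at 37 °C for 24 h, and biofilm cells were collected. Total RNA was extracted with TRI reagent. SYBR-based RT-qPCR used QS gene primers: 95 °C 10 s, then 40 cycles of 95 °C 10 s and 60 °C 10 s.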
(Real-time PCR tracks product formation cycle by cycle.)

The subject of experiment [3] is Pseudomonas aeruginosa. As to the kind of experiment: Downregulation of rhlA expression in biofilm of Pseudomonas aeruginosa at 10 uM after 24 hrs by RT-qPCR analysis relative to control. It counts as functional. In a few lines:
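P. aeruginosa (OD595 1.0) diluted 1:20 in AB medium with compound in borosilicate bottles, 37 °C for 24 h. Total RNA extracted from biofilm cells and run by SYBR RT-qPCR with QS-gene primers. Cycling: 95 °C 10 s, then 40 cycles of 95 °C 10 s and 60 °C 10 s.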

The target of experiment [4] is T2, Transcriptional activator protein LasR (Pseudomonas aeruginosa (strain ATCC 15692 / PAO1 / 1C / PRS 101 / LMG12228)) (UniProt P25084).
T2 sequence (whole entry): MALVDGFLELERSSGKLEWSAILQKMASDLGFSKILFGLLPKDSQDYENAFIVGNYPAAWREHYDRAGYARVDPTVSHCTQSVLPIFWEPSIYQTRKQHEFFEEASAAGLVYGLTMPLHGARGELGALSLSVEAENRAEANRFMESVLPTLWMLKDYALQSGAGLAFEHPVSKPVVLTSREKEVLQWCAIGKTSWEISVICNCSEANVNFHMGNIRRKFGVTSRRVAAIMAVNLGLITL
As to the kind of experiment: Agonist activity at Pseudomonas aeruginosa LasR expressed in Escherichia coli DH5alpha at 0.1 to 10 uM incubated for 1.5 hrs by luminescence reporter gene assay.

In experiment [5] the test system is Pseudomonas aeruginosa. Put plainly: Effect on extracellular polymeric substance in biofilm of Pseudomonas aeruginosa assessed as reduction in protein level at 10 uM relative to control. The class given is functional. The arrangement: scale not given: the % may be the effect or the level left. In a few lines:
(§2)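 Biofilm scraped from drip-flow reactor slides and resuspended in 0.01 M KCl. Sonicated 4 cycles of 5 s on/5 s off, supernatant filtered through 0.22 µm. Protein by Lowry/Folin, read at OD750. Carbohydrate by sulfuric acid 30 min then 5% phenol at 90 °C for 5 min, read at OD490. Each divided by OD595.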

Experiment [6] deals with T1, Transcriptional regulator MvfR (Pseudomonas aeruginosa PA14). Put plainly: Agonist activity at Pseudomonas aeruginosa PqsR expressed in Escherichia coli DH5alpha at 0.1 to 10 uM incubated for 1.5 hrs by luminescence reporter gene assay.
For experiment [7], the system named is Pseudomonas aeruginosa. Put plainly: Downregulation of phzC1 expression in Pseudomonas aeruginosa harboring RhlR mutant up to 10 uM after 24 hrs by RT-qPCR method. It counts as functional, organism-based. In a few lines: as §1
In experiment [8] the test system is Pseudomonas aeruginosa. As to the kind of experiment: Antibacterial activity against Pseudomonas aeruginosa assessed as bacterial growth at 100 uM incubated for 24 hrs relative to control. It counts as functional. In a few lines: (§3)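 P. aeruginosa overnight culture (OD595 1.0) diluted 1:20 in AB medium (pH 7.5, 1% glucose, casamino acids, arginine) with compound, in borosilicate bottles, 37 °C for 24 h without shaking. Growth taken as OD595 of the suspended culture. Attached cells washed twice with PBS, stained with 0.1% crystal violet for 10 min, dye eluted in ethanol and read at 545 nm.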

The subject of experiment [9] is Pseudomonas aeruginosa. As to the kind of experiment: Effect on pqsR expression in Pseudomonas aeruginosa harboring RhlR mutant up to 10 uM after 24 hrs by RT-qPCR method. It counts as functional, organism-based. In a few lines: as §1
Experiment [10] concerns Pseudomonas aeruginosa. Put plainly: Downregulation of rhlA expression in Pseudomonas aeruginosa harboring RhlR mutant up to 10 uM after 24 hrs by RT-qPCR method. It counts as functional, organism-based. In a few lines: as §1
Experiment [11] has as its system Pseudomonas aeruginosa. Put plainly: Effect on extracellular polymeric substance in biofilm of Pseudomonas aeruginosa assessed as reduction in carbohydrate level at 10 uM relative to control. The class given is functional. The arrangement: scale not given: the % may be the effect or the level left. A digest of the protocol: as §2
For experiment [12], the system named is Pseudomonas aeruginosa. As to the kind of experiment: Effect on lasR expression in Pseudomonas aeruginosa harboring RhlR mutant up to 10 uM after 24 hrs by RT-qPCR method. The class given is functional, organism-based. In a few lines:
as §1

The test system of experiment [13] is Pseudomonas aeruginosa. Put plainly: Antibacterial activity against Pseudomonas aeruginosa assessed as bacterial growth at 10 uM incubated for 24 hrs relative to control. It counts as functional. In a few lines:
as §3

For experiment [14], the system named is Pseudomonas aeruginosa. As to the kind of experiment: Antibacterial activity against Pseudomonas aeruginosa infected in Tenebrio molitor larvae assessed as larvae survival at 10 uM incubated for 20 days and measured every 5 days. It counts as functional. A digest of the protocol: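 P. aeruginosa overnight culture (OD595 = 1.0) was centrifuged, and the supernatant passed through a 0.22 µm filter. 10 µL was injected into T. molitor larvae by syringe needle, with compounds or controls at 0–10 µM. Larvae were kept in Petri dishes at 25 °C for 20 days, and mortality was scored every 5 days.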

Experiment [15] relates to Pseudomonas aeruginosa. Put plainly: Effect on pycocyanin production in Pseudomonas aeruginosa harboring RhlR mutant at 10 uM after 24 hrs by […]. The class given is functional, organism-based. A digest of the protocol: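 P. aeruginosa overnight culture (OD595 = 1.0) was diluted 1:100 in AB medium with compounds or controls at 0–10 µM and grown at 37 °C for 24 h. Pyocyanin was extracted from the supernatant with 50% TFA at 37 °C for 1 h, then filtered. It was quantified by C18 HPLC (99:1 water/TFA, 0.5 mL/min, 25 °C) as peak height at the 20 min retention time.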

Active and inactive are the calls of the source. The calls are words filed in the database; no cut-off is given here.

Turning to `CCCC(=O)C#Cc1ccc(F)c(F)c1`, the result (in [1]; with Pseudomonas aeruginosa [2]; in experiment [4]; in experiment [6]; in the experiment on Pseudomonas aeruginosa [9]; with Pseudomonas aeruginosa [12]) was inactive. Also, the outcome with Pseudomonas aeruginosa [15] was inactive. Also, the Activity was 65 - 79% with Pseudomonas aeruginosa [3]; 72% in the experiment on Pseudomonas aeruginosa [5]; 99% with Pseudomonas aeruginosa [8]; 39% with Pseudomonas aeruginosa [11]; 103% in the experiment with Pseudomonas aeruginosa [13]. The result in the experiment with Pseudomonas aeruginosa [7] and in the experiment on Pseudomonas aeruginosa [10] was Active. In the experiment on Pseudomonas aeruginosa [14], the survival at 10 µM stood at 80%.
